Screening data: PubChem, several laboratories
Arr AP2 block = blocks beta-arrestin peptide binding to AP2 adaptin; inhibition, % at 10 µM; FITC-arrestin peptide / GST-AP2 beads, flow cytometry; AP2 beta2 appendage carries R879A mutation; actives 0.31% (n = 340,000); AID 504490;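 active = inhibition above a set limit, near 3 SD of compounds lacking own fluorescence, cut at about 54% in these data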
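Assay system: GST-AP2 R879A bound to glutathione beads, E. coli-expressed; Medium: PBS with 0.05% Tween 20 and 0.1% BSA; Also added: fluorescein-tagged arrestin peptide at 50 nM final; Timing: 12 min plus 1 h, RT; Measured by: flow cytometry, FL1 (488/535 nm); Evaluation: percent drop in bead-associated FITC signal.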
ATG4B inh = inhibitors of human ATG4B cysteine protease | AID 504462 | actives 0.51% (n = 340,000) | inhibition, % at 8.33 µM | Q9Y4P1 | ATG4B cleavage of LC3-PLA2, NBD-HPC fluorescence, 1 h; in the data active = inhibition above about 40%
ABCB6 inh 2 = human ABCB6 transporter inhibition | actives 0.19% (n = 360,000) | K562-ABCB6 porphyrin accumulation, flow cytometry, 1 h; active compounds read low | AID 602162 | fluorescence ratio to DMSO, % at 10 µM;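 active = fluorescence ratio to DMSO below 75%, the collection mean minus 3 SD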;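 note: signal is porphyrin accumulated inside mitochondria; lower ratio means ABCB6 inhibition with less porphyrin fluorescence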
Myeloid diff MLP = myeloid differentiation induction; AID 624256; actives 1% (n = 360,000); calls only at 10 µM; ER-HoxA9 myeloid progenitors, lysozyme-GFP differentiation, flow cytometry;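 active = normalized GFP-positive differentiation at or above the plate's own cutoff, the solvent-only control mean plus 3 SD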;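 note: cells exposed to compound for four days before flow analysis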
NRP1-CendR mod = modulators of CendR peptide binding to human neuropilin-1. O14786. FAM-RPARPAR peptide binding to NRP-1, fluorescence polarization. AID 602438. actives 0.85% (n = 360,000). inhibition, % at 25 µM;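 active = inhibition or corrected inhibition above about 18%, plus a signal ratio from 0.5 to 1.5, limit read from the data, passing the limit was not always enough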
Target sequence (O14786 whole entry, looked up): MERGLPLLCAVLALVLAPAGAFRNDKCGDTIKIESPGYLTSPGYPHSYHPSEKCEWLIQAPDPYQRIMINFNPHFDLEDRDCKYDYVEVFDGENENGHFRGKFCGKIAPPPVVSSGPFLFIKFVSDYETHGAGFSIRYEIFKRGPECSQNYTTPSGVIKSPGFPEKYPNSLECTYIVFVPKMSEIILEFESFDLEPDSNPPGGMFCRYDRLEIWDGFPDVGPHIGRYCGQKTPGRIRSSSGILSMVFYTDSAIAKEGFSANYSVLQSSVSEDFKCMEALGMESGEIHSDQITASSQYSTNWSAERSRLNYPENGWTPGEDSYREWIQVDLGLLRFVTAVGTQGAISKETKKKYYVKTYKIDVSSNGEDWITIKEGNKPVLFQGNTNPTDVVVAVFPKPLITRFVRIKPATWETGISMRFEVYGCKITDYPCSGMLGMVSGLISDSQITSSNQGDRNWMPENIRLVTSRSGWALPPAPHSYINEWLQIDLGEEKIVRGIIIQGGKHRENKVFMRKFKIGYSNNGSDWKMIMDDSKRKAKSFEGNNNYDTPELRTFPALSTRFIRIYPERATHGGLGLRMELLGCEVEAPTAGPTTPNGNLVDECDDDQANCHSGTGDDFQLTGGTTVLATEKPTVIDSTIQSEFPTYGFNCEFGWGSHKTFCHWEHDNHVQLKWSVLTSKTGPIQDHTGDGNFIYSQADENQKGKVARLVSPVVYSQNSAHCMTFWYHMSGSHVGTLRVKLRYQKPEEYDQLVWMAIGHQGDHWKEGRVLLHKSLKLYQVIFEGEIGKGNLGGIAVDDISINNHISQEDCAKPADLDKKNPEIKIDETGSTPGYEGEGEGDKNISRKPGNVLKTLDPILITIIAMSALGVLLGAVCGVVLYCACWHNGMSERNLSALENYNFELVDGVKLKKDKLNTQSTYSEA
Granule exo inh = blocks lytic granule exocytosis; TALL-104 LAMP-1 surface exposure, flow cytometry; cells stimulated with thapsigargin and PMA; inhibition, % at 10 µM; actives 0.66% (n = 360,000); AID 651702;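 active = inhibition above about 55%, limit read from the data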
ATG4B confirm = confirmation of human ATG4B inhibitors; shares compounds with ATG4B inh; ATG4B protease fluorescent substrate cleavage assay; inhibition, % at 8.33 µM; actives 92% (n = 320); AID 504757; in the data active = inhibition above about 39%
PLA2 counter = inhibits human PLA2, flagging false ATG4B inhibitors; inhibition, % at 8.33 µM; shares compounds with ATG4B inh; purified PLA2, NBD-C6-HPC fluorescence, 45 min; AID 588402; actives 66% (n = 1,600); in the data active = inhibition above about 50%
Numbers stand for hits; . = inactive; / = no result given; + = active, no number. Rows were chosen to be rich in hits. Some 3.3% of all compounds tested hit in one or more screens of this group.

SMILES	Arr AP2 block	ATG4B inh	ABCB6 inh 2	Myeloid diff MLP	NRP1-CendR mod	Granule exo inh	PLA2 counter	others
Cc1ccc(S(=O)(=O)N2CCN(C(=O)COC(=O)CNC(=O)c3ccc(Cl)cc3Cl)CC2)cc1	.	.	.	.	.	.	/
COc1ccc(C(CC(=O)NCc2ccccc2)C(C)C)cc1 (centres undefined)	.	46	.	.	.	.	.	ATG4B confirm=59
CCCCN1C(=O)C2Cc3c([nH]c4ccccc34)CN2C1=S (centres undefined)	.	45.1	.	+	.	.	79.9
CC(C)c1ccc2nc3sc(C(=O)N4CCc5ccccc5C4)c(N)c3cc2c1	.	52	.	.	.	.	.	ATG4B confirm=54
COc1cccc(NC(=O)C2(C)CCN2Cc2cccc(OC)c2F)c1 (centres undefined)	/	/	.	.	.	.	/
Cc1ccc2nc(-c3ccc(NC(=S)NC(=O)C(C)C)cc3)sc2c1	.	.	.	.	.	.	/
CCOC(=O)c1sc(NC(=O)CSc2nnnn2-c2ccccc2)nc1C	.	.	.	.	.	.	/
Cc1ccc(-n2cc(CN3CCC(O)(c4ccccn4)CC3)c(-c3ccc(F)cc3)n2)cc1	.	61	.	.	.	.	52
NC(=O)CSc1nc2ccc([N+](=O)[O-])cc2[nH]1	.	42	.	.	.	.	.	ATG4B confirm=69
CCCCNC(=O)CS(=O)Cc1nc(-c2cccc(C)c2)oc1C (centres undefined)	.	.	.	.	.	.	/
COc1ccc(/C=C2/Sc3ccc(C(=O)N4CCc5ccccc5C4)cc3NC2=O)cc1	.	69	.	.	.	.	82
O=S(=O)(c1ccc(Br)s1)N1CCc2ccccc2C1	.	57	.	.	.	.	.
OC(CNCc1cccnc1)COc1ccc2ccccc2c1 (centres undefined)	.	.	.	.	.	.	/
CCN(CC)C(=S)SC1CCCCN(C(=O)c2ccc(F)cc2)C1=O (centres undefined)	.	.	.	.	.	.	/
CCOC(=O)CN1C(=O)C(=O)N(Cc2ccccc2F)C1=O	.	.	.	.	.	.	/
CCc1ccc(NC(=S)NC(=O)c2c(-c3ccccc3Cl)noc2C)cc1	.	.	.	.	.	.	/
Cc1ccc(S(=O)(=O)N/N=C\c2cn(CC(N)=O)c3ccccc23)cc1	.	.	.	.	.	.	/
COCc1ccc(C(=O)N2CCCC(Nc3ccc(C(C)C)cc3)C2)o1 (centres undefined)	.	53.2	.	.	.	.	59.0
COc1ccc(C(=O)On2c(-c3ccc(Br)cc3)nc3ccccc3c2=O)cc1	.	56	.	.	.	.	66
Brc1ccc2c(c1)C(c1ccc(N3CCOCC3)cc1)=NNC(c1cccs1)=N2	.	66	.	.	.	.	65
Cc1ccc(Oc2ncccc2C(=O)NCC(=O)O)cc1	.	.	.	.	.	.	/
CC(C)c1ccc(NC2CCCN(C(=O)c3n[nH]c4c3CCC4)C2)cc1 (centres undefined)	.	55	.	.	.	.	.	ATG4B confirm=60
COc1cccc(/C=N/n2c(C3CCCCC3)n[nH]c2=S)c1	.	.	.	.	.	.	/
Fc1ccc(CNC(=S)NCc2ccc(F)cc2)cc1	.	42	.	.	.	.	.	ATG4B confirm=69
CC(C)c1ccc(NC2CCCN(C(=O)c3ccnn3C)C2)cc1 (centres undefined)	.	.	.	.	.	.	/
O=C(Nc1cccc(N=Cc2cc(Cl)cc(Br)c2O)c1)c1ccco1	.	66	.	.	.	.	56
Oc1ccccc1CN(Cc1ccco1)CC(O)COCc1ccc(Cl)cc1 (centres undefined)	.	40	.	.	.	.	.
